The list is not random: actives were taken first. Their share in the collection is about 2.1%.
KLK5 inh: blocks human kallikrein 5 protease activity. recombinant hK5, fluorogenic AMC substrate cleavage. inhibition, % at 5 µM. 210,000 compounds, 0.59% hits. AID 873;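 active means inhibition of 40% or more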
thrombin 1536: blocks human thrombin protease activity; 220,000 compounds, 0.26% hits; inhibition, % at 5 µM; P00734; alpha-thrombin, Boc-VPR-AMC fluorogenic substrate cleavage; AID 1046;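 active means inhibition at or above 40%; inactive means inhibition below 40%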
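Assay system: human alpha-thrombin enzyme. Reagent: Boc-VPR-AMC substrate, 15 µM final. Compound dosing: one concentration per compound, 5 µM, with 0.2% DMSO. Incubation: room-temperature reaction. Technique: AMC fluorescence, 355/460 nm. Measure: % inhibition relative to enzyme controls and enzyme-free blanks.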
PGE2 EP2 inh: blocks the human prostaglandin E2 receptor EP2; P43116; C6 glioma cells expressing human EP2, cAMP TR-FRET; cells stimulated with saturating PGE2; inhibition, % at 25 µM; 260,000 compounds, 0.52% hits;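 active means percent inhibition above 40 after rounding to a whole number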;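 further: rat C6 glioma host cells with rolipram phosphodiesterase inhibitor present; the protocol text gives 20 µM as final concentration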
FXIa inh 1536: blocks human coagulation factor XIa protease activity | P03951 | purified FXIa, Boc-Glu-Ala-Arg-AMC fluorogenic substrate | inhibition, % at 5 µM | 220,000 compounds, 0.14% hits | AID 798;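 active means inhibition of at least 40%; inactive means inhibition below 40%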;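 further: fluorescence of freed AMC excited at 355 nm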
Target sequence (P03951 19-387 limits assumed): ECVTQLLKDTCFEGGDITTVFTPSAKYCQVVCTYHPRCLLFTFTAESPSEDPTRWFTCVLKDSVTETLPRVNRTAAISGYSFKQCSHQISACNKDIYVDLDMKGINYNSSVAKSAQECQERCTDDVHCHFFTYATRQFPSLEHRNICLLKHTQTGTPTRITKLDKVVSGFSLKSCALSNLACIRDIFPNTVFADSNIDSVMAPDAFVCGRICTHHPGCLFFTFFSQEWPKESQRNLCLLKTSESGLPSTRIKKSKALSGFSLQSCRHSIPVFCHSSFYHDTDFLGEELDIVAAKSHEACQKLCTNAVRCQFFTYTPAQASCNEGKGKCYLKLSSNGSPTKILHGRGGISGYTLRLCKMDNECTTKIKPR
Target sequence (P03951 388-625 limits assumed): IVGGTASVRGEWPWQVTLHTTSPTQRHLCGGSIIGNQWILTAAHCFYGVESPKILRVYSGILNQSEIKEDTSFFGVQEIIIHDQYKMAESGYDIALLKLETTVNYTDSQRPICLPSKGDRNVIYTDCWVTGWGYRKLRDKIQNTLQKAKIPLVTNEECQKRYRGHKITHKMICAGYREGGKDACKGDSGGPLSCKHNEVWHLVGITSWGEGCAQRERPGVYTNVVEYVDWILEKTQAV
FXIIa inh: inhibitors of human coagulation factor XIIa. inhibition, % at 5 µM. AID 800. 220,000 compounds, 0.3% hits. purified FXIIa, Boc-QGR-AMC fluorogenic substrate, 2 h; in the data active means inhibition above about 40%
EP2 modulator: EP2 receptor (human) modulation; P43116; induction, % at 25 µM; EP2-expressing cells, cAMP HTRF FRET, PGE2 co-stimulation; AID 940; 260,000 compounds, 0.83% hits;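 active means compounds whose cAMP rise, as percent of the full-agonist control response, exceeds 60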;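 further: rat C6 glioma line stably carrying human EP2 under a CMV promoter; the protocol text gives 20 µM as final concentration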
Hits are given with their value; 0 = inactive; - = no result shown.

SMILES	KLK5 inh	thrombin 1536	PGE2 EP2 inh	FXIa inh 1536	FXIIa inh	EP2 modulator
CCOc1cccc(/C(O)=C2/C(=O)C(=O)N(CCCN(C)C)C2c2cccs2)c1 (stereo not given)	-	-	0	-	-	0
CCCNC(=O)c1nnsc1S(=O)c1ccc(Cl)cc1 (stereo not given)	0	0	69.4	0	0	0
CC(C)OC(=O)C(C)Nc1n[nH]c(=S)[nH]c1=O (stereo not given)	0	0	105	0	0	0
Nc1nc(-c2ccc(Cl)cc2)cc(C(F)(F)F)n1	42	0	0	0	0	0
CC(=O)Nc1nc(-c2ccccc2)ns1	0	0	0	0	0	0
Cc1ccc(S(=O)(=O)NCC(=O)OCc2nnc(-c3ccccc3)o2)cc1C	0	0	0	0	0	0
O=c1[nH]cnc2c1sc1nc3c(c(-c4ccc(Cl)cc4)c12)CCC3	0	0	0	0	0	61
CC(=O)Nc1ccc(C(=O)n2cnc3cc(C)c(C)cc32)cc1	0	0	0	0	0	0
Cc1cc2n(n1)C(c1ccc(C(=O)O)cc1)Nc1ccccc1-2 (stereo not given)	-	-	0	-	-	0
CCNC(=O)c1c(NC(=O)c2cccs2)sc2c1CCCC2	-	-	0	-	-	0
CSc1nc(-c2ccccc2)nc(N2CCOCC2)c1C(C)=O	0	49.6	0	0	0	0
COC(=O)CNc1n[nH]c(=S)[nH]c1=O	0	0	86.3	0	0	0
CCOc1ccccc1C(=O)Nc1nc2c(s1)C(=O)CC(C)(C)C2	-	-	69	-	-	0
COC(=O)N/N=C/c1cn(Cc2ccccc2F)c2ccccc12	0	0	0	0	0	0
C/C(N)=C(/C#N)C(=O)CSc1cc(Cl)ccc1Cl	0	0	0	0	0	0
COc1ccc2c3c([nH]c2c1)[C@H]1C[C@@H]2[C@H](C[C@@H](O)[C@H](OC)[C@H]2C(=O)O)CN1CC3	-	-	51.2	-	-	0
CCc1ccccc1NC1=NCC(=O)N1Cc1ccc(OC)cc1	0	0	0	0	0	0
CCN(CC)CC(=O)Nc1cc(N(C)C)nc2ccccc12	0	0	0	0	0	0
Nc1nc(-c2ccc(F)cc2)cc(C(F)(F)F)n1	0	0	0	0	0	0
CCOC(=O)C(C)(C)N(Cc1cccc(C)c1)S(=O)(=O)c1cccc([N+](=O)[O-])c1	0	0	0	0	0	0
CN1C(=O)SC(Nc2ccc(F)c(Cl)c2)C1=O (stereo not given)	-	-	0	-	-	0
CC(C)C(c1nnnn1Cc1ccco1)N1CCN(c2ccc(F)cc2)CC1 (stereo not given)	-	-	0	-	-	0
Nc1nnc2c(n1)CCCC2	0	0	0	0	0	0
CCC(=O)Oc1ccc2c(C)c(Cl)c(=O)oc2c1	0	47	0	0	0	0
Oc1cc(O)c2c(c1)O[C@H](c1ccc(O)c(O)c1)[C@@H](O)[C@@H]2c1c(O)cc(O)c2c1O[C@@H](c1ccc(O)c(O)c1)[C@H](O)C2	-	-	51.1	-	-	0
SMILES	KLK5 inh	thrombin 1536	PGE2 EP2 inh	FXIa inh 1536	FXIIa inh	EP2 modulator
CC(=O)c1cccc(NC(=O)Cn2nc(C)c3ccccc3c2=O)c1	-	-	0	-	-	0
CCn1c(C(=O)Nc2ccsc2C(=O)OC)cc2sc(Cl)cc21	46.5	0	0	0	0	0
O=C(CSc1nc(C2CCCCC2)nc2ccccc12)N1CCCC1	0	0	0	0	0	0
CCn1c(CNc2cc(Cl)ccc2Cl)nnc1SCC(=O)Nc1ccccc1OC	-	-	0	-	-	0
Cc1ccc2c(c1)CC1(CN2C)C(=O)OC(C)(C)OC1=O	0	73	0	0	0	0
O=P(O)(O)COc1ccccc1P(=O)(c1ccccc1)c1ccccc1	0	0	0	0	0	0
Cc1cccc(NC(=O)c2ccc(C3SCC(=O)N3CCc3ccccc3)cc2)c1C (stereo not given)	0	0	0	0	0	0
CCC(C)(C)n1nnnc1C(C(C)C)N(Cc1ccco1)Cc1cc2cc3c(cc2[nH]c1=O)OCO3 (stereo not given)	0	0	0	0	0	0
N#CCCn1c2ccccc2c2nc3ccccc3nc21	0	0	0	0	0	0
Cc1cccc(-n2c(CCN3C(=O)c4ccccc4C3=O)nc3ccccc3c2=O)n1	0	0	0	0	0	0
CC(=O)n1nc(-c2ccc(C)cc2)nc1NCc1ccco1	0	68.9	0	0	0	0
CCCC(c1nnnn1C(C)(C)CC)N(Cc1ccco1)Cc1cc2cc(C)c(C)cc2[nH]c1=O (stereo not given)	-	-	0	-	-	66
CCc1ccccc1NC(=S)N(Cc1ccco1)Cc1cc2cc(C)ccc2[nH]c1=O	-	-	0	-	-	87
COc1cc2c3cc1Oc1c(OC)c(OC)cc4c1[C@@H](Cc1ccc(O)c(c1)Oc1ccc(cc1)C[C@@H]3N(C)CC2)CN(C)C4	-	-	48	-	-	0
COc1cc(OC)cc(C(=O)NNC(=O)c2ccccc2Br)c1	0	89	0	0	0	0
O=C(NCc1ccco1)c1c2c(nc3ccccc13)CCC2	0	0	-	0	48	0
O=C(O)CN1CCCC1=Nc1ccccc1	0	0	0	0	0	0
N=c1sc2ccccc2n1-c1ccccc1	0	0	0	0	0	61
CC(=O)CCc1oc2ccccc2c1-c1ccccc1	0	0	0	0	0	78.7
COC(=O)c1ccccc1NC(=O)CSc1nnc(Cn2nnc3ccccc32)n1C	-	-	0	-	-	0
CC(C)CCN(C)C1CCN(S(=O)(=O)c2cccc(C(F)(F)F)c2)CC1	53	0	-	0	0	0
c1ccc(-c2cc(-c3nnc(-c4ccncc4)o3)c3ccccc3n2)cc1	-	-	0	-	-	80
CC1CCCN(c2nc3c(c(=O)[nH]2)CCN(Cc2ccc(F)cc2)C3)C1 (stereo not given)	-	-	0	-	-	0
COc1ccc2[nH]c(=O)c(CN(Cc3ccco3)S(=O)(=O)c3cccc(C(F)(F)F)c3)cc2c1	-	-	0	-	-	0
Cc1ccccc1NC(=O)C1(NC(=O)c2cccc(N3C(=O)CSC3c3ccccc3)c2)CCCCC1 (stereo not given)	80	0	0	0	0	0
SMILES	KLK5 inh	thrombin 1536	PGE2 EP2 inh	FXIa inh 1536	FXIIa inh	EP2 modulator
CC(C)c1ccc2c(c1)CC[C@@H]1[C@](C)(CN)CCC[C@@]21C	-	-	90	-	-	0
O=C1NC(=O)N(c2cccc(Br)c2)C(=O)/C1=C/c1cccc(O)c1	-	-	0	-	-	0
N#CC1(Nc2ccc(-c3ccc(NC4(C#N)CCCC4)cc3)cc2)CCCC1	-	-	55	-	-	0
CNC(=S)Nc1cccc(C(=O)OC)c1	51.4	0	0	0	0	0
O=C(O)c1cccc(N=Nc2c(S(=O)(=O)O)ccc3c2C(=O)c2ccccc2C3=O)c1O	-	-	46	-	-	0
CNC(=O)COC(=O)c1ccc(Cl)c(S(=O)(=O)N2CCCC2)c1	0	-	0	0	0	0
Cc1cc(C)n(Cc2ccc(Cl)cc2Cl)c(=O)c1S(=O)(=O)c1ccccc1	0	0	0	0	0	62.3
COc1ccccc1NC(=O)N(CCc1ccccc1C)Cc1cc2ccc(C)c(C)c2[nH]c1=O	-	-	0	-	-	0

Bioassay records as filed in PubChem BioAssay.
